Reference: publication PMC4180501 (Biochimica et biophysica acta, 2012)
Positions count from the first letter of the chain named. Read-outs that look alike come from different tables or passages of the source.

Assays:
[1] = target: T1, GK-WT (Homo sapiens, UniProt P35557); experiment: NADP+-coupled spectrophotometric kinetic assay; type: biochemical
T1 sequence (P35557 1-465): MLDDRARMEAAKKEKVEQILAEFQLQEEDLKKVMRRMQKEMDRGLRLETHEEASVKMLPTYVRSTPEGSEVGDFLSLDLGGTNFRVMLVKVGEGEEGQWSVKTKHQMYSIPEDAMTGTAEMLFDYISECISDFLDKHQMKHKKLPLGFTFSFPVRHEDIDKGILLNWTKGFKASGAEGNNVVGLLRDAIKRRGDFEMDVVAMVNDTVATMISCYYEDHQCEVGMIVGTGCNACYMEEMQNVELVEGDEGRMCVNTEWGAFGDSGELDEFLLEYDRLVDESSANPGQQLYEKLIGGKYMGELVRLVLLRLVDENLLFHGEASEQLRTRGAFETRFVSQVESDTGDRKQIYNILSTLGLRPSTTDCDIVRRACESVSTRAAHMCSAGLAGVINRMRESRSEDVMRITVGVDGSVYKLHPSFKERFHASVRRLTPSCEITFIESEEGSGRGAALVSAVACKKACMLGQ

[2] = target: T2, GK-W99 (W167F/W257F) (Homo sapiens, UniProt P35557, W167F/W257F); experiment: NADP+-coupled spectrophotometric kinetic assay; type: biochemical; details: read-out: ATP KM; W-99; no GKA; 30% glycerol
T2 sequence (P35557 1-465 W167F/W257F): T1 sequence (P35557 1-465) with W167F, W257F
Summary of the method: (§1)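 Recombinant human β-cell glucokinase single-Trp variant, expressed in E. coli as a GST fusion and sequence-verified. Catalytic parameters came from an NADP+-coupled spectrophotometric assay run with or without 30% glycerol. Hill coefficient and glucose S0.5 were obtained by fitting v/Vmax = [glucose]^H/(K′+[glucose]^H), with […].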

[3] = target: T3, GK-W167 (W99R/W257F) (Homo sapiens, UniProt P35557, W257F/W99R); experiment: NADP+-coupled spectrophotometric kinetic assay; type: biochemical; details: read-out: ATP KM; W-167; no GKA; 30% glycerol
T3 sequence (P35557 1-465 W99R/W257F): T1 sequence (P35557 1-465) with W99R, W257F
Summary of the method: as §1

[4] = target: T4, GK- W257 (W99R/W167F) (Homo sapiens, UniProt P35557, W167F/W99R); experiment: NADP+-coupled spectrophotometric kinetic assay; type: biochemical; details: read-out: ATP KM; W-257; no GKA; 30% glycerol
T4 sequence (P35557 1-465 W99R/W167F): T1 sequence (P35557 1-465) with W99R, W167F

[5] = target: T1, GK-WT; details: read-out: ATP KM, no GKA, no glycerol, ref [19]; cited from earlier work
[6] = target: T2, GK-W99 (W167F/W257F); details: read-out: ATP KM; W-99; no GKA; no glycerol; ref [19]; cited from earlier work
[7] = target: T3, GK-W167 (W99R/W257F); details: read-out: ATP KM; W-167; no GKA; no glycerol; ref [19]; cited from earlier work
[8] = target: T4, GK- W257 (W99R/W167F); details: read-out: ATP KM; W-257; no GKA; no glycerol; ref [19]; cited from earlier work
[9] = target: T1, GK-WT; experiment: DSC thermal denaturation
Summary of the method: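 Wild-type recombinant human GK was run by DSC at 0.3 mg/ml (6 µM) in 5 mM phosphate, 100 mM KCl, pH 7.3, in buffer or 20% glycerol, with glucose up to 300 mM. The scan was 0.25 degree/min against a protein-free reference. Tm was plotted against glucose and fit to a hyperbola for EC50. Unfolding rate constant used k=vCp/(Qt−Q) to derive activation energy.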

[10] = target: T1, GK-WT; experiment: Temperature dependent tryptophan fluorescence; details: glycerol present, absence of glucose
Summary of the method: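 Tryptophan emission spectra of about 3 µM GK in 5 mM K-phosphate, pH 7.3, 100 mM KCl were recorded from 10 to 65 °C in a thermostatted, thermocouple-monitored cell. […] Line 7 also used ± 20% glycerol. Denaturation was followed as the I320/I360 ratio and its temperature derivative.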

[11] = target: T1, GK-WT; experiment: Urea unfolding/refolding of GK by tryptophan fluorescence
Summary of the method: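 GK-WT unfolding was followed by urea titration in 20 mM PO4, 50 mM KCl, 1 mM EDTA, 1 mM DTT, pH 7.3, 20 °C, ± 20% glycerol, ± 300 mM glucose. I320/I360 was read at 295 nm excitation, and ΔGu(H2O) came from a two-state fit. Reversibility was tested after 30 min in 4 or 8 M urea, then dialysis, by restoration of the spectrum and glucose response.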

## Nc1ncnc2c1ncn2[C@@H]1O[C@H](COP(=O)(O)OP(=O)(O)OP(=O)(O)O)[C@@H](O)[C@H]1O [ATP]
[1]; read-out: ATP KM, GK-WT, no GKA, 30% glycerol
  Km: 230 µM
[2]
  Km: 710 µM
[3]
  Km: 300 µM
[4]
  Km: 710 µM
[5]
  Km: 460 µM
[6]
  Km: 1630 µM
[7]
  Km: 780 µM
[8]
  Km: 3350 µM

## OCC(O)CO [glycerol]
[1]; presence of glycerol
  Q10 of the GK reaction: 1.47
[9]; GK-WT in 20% glycerol, no D-glucose
  ΔH thermal denaturation: 126 kcal/mol
[9]; GK-WT in 20% glycerol, no D-glucose, DSC
  Tm: 51.3 °C
[9]; GK-WT, 20% glycerol, 0 mM D-glucose
  Ea thermal denaturation: 131.5 kcal/mol
[10]
  TmF: 48 °C
[11]; GK-WT in 20% glycerol, 20°C, pH 7.3
  ΔGu(H2O) of urea denaturation: 1.84 kcal/mol

## NC(N)=O [urea]
[11]; 4 or 8 M urea, TF studies, urea removed by dialysis
  reversibility of GK unfolding: fully reversible
